An excerpt weighted towards active compounds, which were near 4.1% of everything screened.
MPTP block: permeability transition pore inhibition; isolated mouse mitochondria, Ca2+ swelling absorbance, 30 min; inhibition, % at 10 µM; 360,000 tested, 1.4% active; AID 602449;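 active means inhibition of 50% or more, scaled per plate between neutral and stimulator controls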;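 further: 0% = DMSO wells given calcium and 100% = 1 mM EGTA wells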
MC4R barr agon: activates human MC4R beta-arrestin recruitment. 360,000 tested, 0.98% active. P32245. activation, % at 8.9 µM. U2OS MC4R beta-arrestin complementation, luminescence; percent of melanotan II response, DMSO zero;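 active means activation above a per-plate cutoff, the mean activation of sample wells on that plate plus 3 SD, cut at about 8% in these data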
Target sequence (P32245 whole entry, looked up): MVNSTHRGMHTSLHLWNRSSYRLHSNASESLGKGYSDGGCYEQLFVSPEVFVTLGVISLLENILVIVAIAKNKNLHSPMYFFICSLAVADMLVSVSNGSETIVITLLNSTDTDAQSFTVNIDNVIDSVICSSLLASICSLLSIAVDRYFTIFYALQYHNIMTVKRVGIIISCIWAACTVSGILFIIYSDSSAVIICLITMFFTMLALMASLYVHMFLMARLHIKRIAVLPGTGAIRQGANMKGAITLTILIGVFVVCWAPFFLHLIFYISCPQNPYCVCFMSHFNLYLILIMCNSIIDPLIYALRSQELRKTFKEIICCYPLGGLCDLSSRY
SMARCA2 act: increases SMARCA2 function in MMTV reporter cells | MG213 cells, MMTV-luciferase reporter, dexamethasone, overnight | activation, % at 9.1 µM | 370,000 tested, 1% active | AID 652017; in the data active means activation above about 7.8%;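 further: 0% = vehicle wells and 100% = reference activator wells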
MC4R antag cAMP: blocks human MC4R cAMP signaling; MC4R-expressing cells, MTII-stimulated cAMP, LANCE TR-FRET; 360,000 tested, 0.48% active; inhibition, % at 6.5 µM; AID 540295; P32245;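 active means inhibition above its plate's cutoff, the mean of tested wells on that plate plus 3 SD, cut at about 29% in these data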;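 further: 0% = Melanotan II alone and 100% = Melanotan II plus saturating MCL0020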
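Material: human MC4R-expressing U2OS cells. Probe or stimulus: Melanotan II challenge. Dosing: 6.5 µM single dose. Times: 30-min compound, 1-h challenge, 1-h detection, room temperature. Technique: TR-FRET with Eu-cAMP and labeled anti-cAMP, 671 nm. Replication: singlicate.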
ATG4B inhibitor: inhibitors of human ATG4B cysteine protease. 340,000 tested, 0.51% active. inhibition, % at 8.33 µM. Q9Y4P1. ATG4B cleavage of LC3-PLA2, NBD-HPC fluorescence, 1 h; in the data active means inhibition above about 40%
Rh123 counter: membrane potential counter-screen of mitochondrial pore inhibitors; 5,000 tested, 78% active; isolated mitochondria, Rhodamine 123 fluorescence; AID 624504; shares compounds with MPTP block; inhibition, % at 10 µM; in the data active means inhibition above about 22%;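 further: 0% = DMSO vehicle and 100% = positive control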
MPTP abs DR: MPTP inhibition, dose response swelling confirmation | shares compounds with MPTP block | isolated mitochondria swelling, absorbance | IC50, µM | 780 tested, 58% active | AID 651561; in the data active means IC50 below about 20 µM
MPTP counter DR: MPTP inhibitor counter-screen activity, dose response | isolated mitochondria counterscreen, fluorescence read-out | shares compounds with MPTP block | 780 tested, 49% active | IC50, µM; in the data active means IC50 below about 80 µM
The depositor's hits bear a star; i = inactive; nt = no result given.

SMILES	MPTP block	MC4R barr agon	SMARCA2 act	MC4R antag cAMP	ATG4B inhibitor	Rh123 counter	others
Cc1ccc(Oc2ccc3c(c2)C(=O)N(c2ccc(S(=O)(=O)Nc4nccs4)cc2)C3=O)cc1	4	0	-2	11	21	nt
Cc1ccc(S(=O)(=O)N2CCCC2C(=O)N2CCc3ccccc3C2)cc1C (stereo unspecified)	nt	nt	-1	nt	nt	nt
O=c1c2ccc(F)cc2sn1-c1ccccc1	6	-2	4	-1	nt	nt
Cc1ccc(NC(=S)NNC(=S)Nc2cccc(C(F)(F)F)c2)cc1	73*	-1	-1	9	11	53*
FC(F)(F)c1ccc(N2CCN(c3cc(-c4ccccc4)nc4ncnn34)CC2)nc1	92*	2	-1	18	1	48*
O=C(CSc1nc2cc(Cl)ccc2o1)Nc1ccc(N2CCOCC2)cc1	51*	19*	nt	-3	4	68*
COc1ccccc1OCCCCOc1ccccc1C(C)=O	61*	4	-3	6	-1	61*
CCCCCc1ccc(OCCCC[n+]2ccc(C)cc2)c(CCCCC)c1	40	7	-10	12	16	nt
COc1ccc(/C=C2/SC(=S)N(c3ccc(S(=O)(=O)Nc4nccs4)cc3)C2=O)cc1	89*	0	-4	21	-2	64*
COc1ccc(NS(=O)(=O)c2ccc(C(=O)N3CCCCCC3)cc2)cc1	54*	0	-4	5	6	57*
Cc1ccc(OC/C(O)=C(\C#N)c2nc3ccccc3s2)cc1	73*	0	0	23	9	43*
CCOC(=O)c1sc(NC(=O)CSc2n[nH]c(-c3ccccc3)n2)c(C#N)c1C	100*	-8	-1	7	-6	71*
O=C(CN1C(=O)/C(=C/c2cccc(Br)c2)SC1=S)Nc1cccnc1	5	-1	-1	10	0	nt
CCCCNc1c(-c2ccc(Sc3ccc(OC)cc3)cc2)nc2cc(C)ccn12	60*	-1	0	24	8	97*
C[C@@H]1CCN(C2CC2)S(=O)(=O)c2ccc(N3CCC[C@@H]3CO)cc2O1	nt	nt	-1	nt	nt	nt
COC(=O)c1c(NC(=S)Nc2ccccc2Cl)sc(C)c1C	56*	5	nt	8	-4	70*
CN1CCN(c2nc(-c3ccccc3O)nc3ccccc23)CC1	1	0	3	2	-1	nt
CC(NC(=O)Nc1ccc(Cl)c(Cl)c1)C(c1ccccc1)N1CCOCC1 (stereo unspecified)	89*	6	-4	11	4	95*
NC(=S)n1[nH]c(-c2ccc([N+](=O)[O-])cc2)c(N=Nc2ccc(Cl)cc2)c1=O	106*	-3	nt	17	11	93*
O=C(Nc1ccc(Cl)cc1)c1ccc(-n2cccn2)c([N+](=O)[O-])c1	73*	1	-2	-7	0	66*
CCOc1ccccc1C(=O)OCC(=O)Nc1ccc(N2CCCCC2)cc1	0	2	-2	-6	-12	nt
CC(NC(=O)Nc1nnc(C(F)(F)F)s1)(C(F)(F)F)C(F)(F)F	94*	1	-9	4	-8	110*
C=CCNc1ccc2c(c1)OC[C@H](Cc1ccccc1)NS2(=O)=O	nt	nt	-4	nt	nt	nt
C#CCOCCOCCOCCNc1nc(N2CCN(C(=O)[C@H](CCCCN)n3cc(CN)nn3)CC2)nc(N2CCN(C(=O)[C@H](CCCN=C(N)N)n3cc(C(N)[C@H](C)CC)nn3)CC2)n1 (stereo partly specified)	84*	0	-1	4	2	-9	MPTP abs DR=i;MPTP counter DR=>80
O=[N+]([O-])c1ccc(C=NNc2ccccc2)cc1	46	0	-3	-2	3	nt
SMILES	MPTP block	MC4R barr agon	SMARCA2 act	MC4R antag cAMP	ATG4B inhibitor	Rh123 counter	others
COc1cccc(C2NC(=S)NC(C)=C2C(C)=O)c1 (stereo unspecified)	nt	nt	1	nt	nt	nt
Cc1ccc(NC(=S)N2CCn3cccc3C2c2cccnc2)cc1 (stereo unspecified)	1	-1	-4	7	-5	nt
CCOc1ccc2nc(N3C(=O)/C(=C/c4ccc(Cl)cc4)NC3=S)sc2c1	92*	-1	0	4	1	5
CCCCN1CC(COCc2ccccc2)Oc2cccc(Oc3ccc(SC)c(C)c3)c2S1(=O)=O (stereo unspecified)	nt	nt	-1	nt	nt	nt
O=C(NCCc1ccccc1)OCc1cn(Cc2ccccc2F)nn1	nt	nt	-1	nt	nt	nt
Cc1cccc(C(=O)O/N=C(\N)c2cccc([N+](=O)[O-])c2)c1	-2	0	nt	-1	6	nt
CCOC(=O)Cn1nc(C)c(NC(=O)c2ccc(Cl)c([N+](=O)[O-])c2)c1C	61*	1	-1	16	-20	77*
CCOc1ccc(-n2nnnc2-c2nc3ccccc3s2)cc1	1	1	-2	0	4	nt
O=C(N/N=C\c1ccc(F)cc1)c1cc(OCC(F)(F)F)ccc1OCC(F)(F)F	13	-1	0	-1	0	nt
Nc1nonc1C(=O)NCCNCc1cc(Br)ccc1OCc1ccccc1F	84*	-2	-6	7	-10	80*
O=C1NC(=S)S/C1=C\c1cc(Cl)ccc1Cl	98*	-3	-4	2	10	84*
CCOC(=O)c1sc(Nc2ccccc2Cl)nc1C	3	2	3	11	20	nt
Cc1nn(-c2ccccc2)c2ncc(C(=O)c3cc(Cl)ccc3O)cc12	62*	3	-5	-1	39	83*
COc1ccc(NC(=O)c2cccc(Oc3ccc([N+](=O)[O-])cc3Cl)c2)cc1	38	-1	-6	-13	5	nt
C/C(=N\N=C(N)N)c1cccc(Cl)c1	55*	-2	-5	10	0	6	MPTP abs DR=16*;MPTP counter DR=68*
CCN(CC)c1ccc(NC(=O)CSc2nnc(SCc3ccc(Cl)cc3)s2)cc1	nt	nt	-5	nt	nt	nt
Cc1cc(Nc2ccccc2)nc(-c2ccccc2O)n1	3	3	4	-6	0	nt
CCN1/C(=C/C=C/C=C/C=C/c2sc3ccccc3[n+]2CC)Sc2ccccc21	1	1	-4	-2	37	nt
N#Cc1ccc(NC(=O)Cn2c3[n+](c4ccc(C(F)(F)F)cc42)CCCCC3)cc1	0	1	-2	-3	2	nt
C#CCOCCOCCOCCNc1nc(N2CCN(C(=O)CCCCCCCCCCNC(=O)Cn3cc(CCCCCN)nn3)CC2)nc(N2CCN(C(=O)CCCCCCCCCCNC(=O)[C@H]([C@@H](C)CC)n3cc(CCCCCN)nn3)CC2)n1	163*	0	nt	11	20	101*
OC(c1cc(C(F)(F)F)nc2c(Cl)cc(Cl)cc12)C1CCCCN1 (stereo unspecified)	2	0	-2	-4	20	nt
N#CC1=C(N)NC(SCc2ccc(Br)cc2)=C(C#N)C12CCCCC2	92*	0	-4	3	6	79*
Cc1ccc(NC(=O)CSc2nn(-c3ccc(Cl)cc3)c(=S)s2)cc1S(=O)(=O)N(C)C	86*	1	-7	14	-5	81*

Screens: PubChem BioAssay, several laboratories
